Data taken from ChEMBL document CHEMBL4665652, “Discovery of novel quinoline sulphonamide derivatives as potent, selective and orally active RORγ inverse agonists” (Bioorg Med Chem Lett, 2019).

Tests used:
[1] = biological target: CYP3A4 (Homo sapiens, UniProt P08684); experiment: Inhibition of CYP3A4 (unknown origin) at 1 uM relative to control; format: ADME
[2] = (§1) In vivo inverse agonist activity at RORgamma in MOG(35-55) peptide/PTX-induced mechanistic C57BL/6 mouse model assessed as anti-CD3 induced IL-17F level in serum at 30 mg/kg, po dosed for 5 days during MOG/PTX priming and followed by 45 mins prior to anti-CD3 challenge and measured after 2 hrs relative to control; format: functional; settings: time 5 day
Summary of the method: (§2)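 Mice immunized with mouse MOG35-55 peptide plus pertussis toxin. After 5 days, compound given orally as a suspension in methylcellulose 400cp + 1% poloxamer, 45 min before an anti-CD3 challenge. Circulating cytokines measured 2 h later. Comparison vs vehicle by Dunnett post test.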

[3] = tested on: Mus musculus; experiment: Immunosuppressive activity in PLP (139 to 151 residues)-induced experimental autoimmune encephalomyelitis mouse model assessed as incidence of disease at 30 mg/kg, po administered bid starting from immunization relative to control; format: functional
Summary of the method: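 EAE induced in mice by immunization with proteolipid protein peptide PLP139-151; ascending paralysis develops 10–12 days post-immunization. Compound dosed orally b.i.d. starting from immunization. Disease onset/incidence scored relative to control.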

[4] = as §1, with “IL-6” for “IL-17F”; format: functional; settings: time 5 day; summary of the method: as §2
[5] = as §1, with “IFNgamma” for “IL-17F”, “100” for “30”; format: functional; settings: time 5 day; summary of the method: as §2
[6] = as §1, with “IL-22” for “IL-17F”, “10” for “30”; format: functional; settings: time 5 day; summary of the method: as §2
[7] = AUClast in mouse at 10 mg/kg, po; format: ADME, organism-based; parameters: route oral, time 0 - last, dose 10 mg/kg; settings: in vivo
Summary of the method: (§3)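 Mice dosed orally at 10, 30 or 100 mg/kg as a suspension in 1% methylcellulose 400cp + 0.1% Poloxamer (188). Tmax, Cmax, AUClast and oral t1/2 were taken from plasma concentration–time profiles. Ratios are the value at each dose over the value at 10 mg/kg.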

[8] = Half life in mouse at 30 mg/kg, po; format: ADME, organism-based; settings: in vivo; summary of the method: as §3

Sequence of CYP3A4 (P08684 whole entry): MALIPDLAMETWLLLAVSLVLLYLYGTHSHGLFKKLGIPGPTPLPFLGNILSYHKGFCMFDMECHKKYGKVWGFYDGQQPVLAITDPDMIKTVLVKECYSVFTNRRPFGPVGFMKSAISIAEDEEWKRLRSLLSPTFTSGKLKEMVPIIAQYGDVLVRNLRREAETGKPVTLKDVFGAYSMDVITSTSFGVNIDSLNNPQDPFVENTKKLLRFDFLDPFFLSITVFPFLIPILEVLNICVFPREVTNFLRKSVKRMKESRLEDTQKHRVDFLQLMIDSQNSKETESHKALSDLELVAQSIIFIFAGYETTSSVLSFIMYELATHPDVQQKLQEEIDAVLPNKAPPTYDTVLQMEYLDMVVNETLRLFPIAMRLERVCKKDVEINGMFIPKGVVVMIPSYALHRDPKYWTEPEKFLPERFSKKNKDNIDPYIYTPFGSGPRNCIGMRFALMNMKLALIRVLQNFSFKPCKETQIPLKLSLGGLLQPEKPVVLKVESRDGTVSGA

Question: Which inhibition at 1 µM [1] does the source give for `CNC(=O)[C@@H]1CCCN1S(=O)(=O)c1ccc(Cl)c(COc2cccc3c(-c4cncn4C)cc(C(C)C)nc23)c1Cl` here?
Answer: 99%

Question: What about the Activity [2] of the same compound?
Answer: -49%

Question: What about the Activity [3] of the same compound?
Answer: 100%

Question: And the Activity [4]?
Answer: -56%

Question: And the Activity [5]?
Answer: -81%

Question: And the Activity [6]?
Answer: -16%

Question: And the AUC(0-t) [7]?
Answer: 3900 ng·h/mL

Question: And the half-life [8]?
Answer: 1 h
